# Laboratory results as given in ChEMBL document CHEMBL3120099, “Novel S1P(1) receptor agonists--part 2: from bicyclo[3.1.0]hexane-fused thiophenes to isobutyl substituted thiophenes” (J Med Chem, 2014).
# Calls of active or inactive are those of the source. The calls are words filed in the database; no cut-off is given here.
# What was measured:
# [1] = tested on: Rattus norvegicus; experiment: Lymphopenic activity in Wistar rat assessed as reduction in blood lymphocyte count at 10 mg/kg, po after 96 hrs; assay type: functional; parameters: scale not given: the % may be the effect or the level left
# Summary of the method: (§1)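 Normotensive male Wistar rats given 1–10 mg/kg by gavage in 5% DMSO/7.5% succinylated gelatin. Blood taken before and 3, 6 and 24 h after dosing, with later times for some compounds. Lymphocytes counted by hematology analyzer. % LC change calculated per animal relative to the predose value (=100%). Mean ± SEM.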
# [2] = tested on: Rattus norvegicus; experiment: Lymphopenic activity in Wistar rat assessed as reduction in blood lymphocyte count at 10 mg/kg, po after 24 hrs; assay type: functional; summary of the method: as §1
# [3] = tested on: Rattus norvegicus; experiment: Lymphopenic activity in Wistar rat assessed as reduction in blood lymphocyte count at 10 mg/kg, po after 6 hrs; assay type: functional; parameters: scale not given: the % may be the effect or the level left; summary of the method: as §1
# [4] = tested on: Rattus norvegicus; experiment: Lymphopenic activity in Wistar rat assessed as reduction in blood lymphocyte count at 10 mg/kg, po after 3 hrs; assay type: functional; parameters: scale not given: the % may be the effect or the level left; summary of the method: as §1
# [5] = tested on: Rattus norvegicus; experiment: Lymphopenic activity in Wistar rat assessed as reduction in blood lymphocyte count at 3 mg/kg, po after 24 hrs; assay type: functional; parameters: scale not given: the % may be the effect or the level left; summary of the method: as §1
# [6] = tested on: Rattus norvegicus; experiment: Lymphopenic activity in Wistar rat assessed as reduction in blood lymphocyte count at 3 mg/kg, po after 6 hrs; assay type: functional; parameters: scale not given: the % may be the effect or the level left; summary of the method: as §1
# [7] = tested on: Rattus norvegicus; experiment: Lymphopenic activity in Wistar rat assessed as reduction in blood lymphocyte count at 3 mg/kg, po after 3 hrs; assay type: functional; parameters: scale not given: the % may be the effect or the level left; summary of the method: as §1
# [8] = target: Sphingosine 1-phosphate receptor 3 (Homo sapiens, UniProt Q99500); experiment: Agonist activity at human recombinant S1P3 receptor expressed in CHO cells assessed as membrane-bound 35S-GTPgammaS incubated 30 mins prior to substrate addition measured after 1 hr by topcount scintillation counting analysis; assay type: functional, cell-based
# Sequence of Sphingosine 1-phosphate receptor 3 (Q99500 whole entry): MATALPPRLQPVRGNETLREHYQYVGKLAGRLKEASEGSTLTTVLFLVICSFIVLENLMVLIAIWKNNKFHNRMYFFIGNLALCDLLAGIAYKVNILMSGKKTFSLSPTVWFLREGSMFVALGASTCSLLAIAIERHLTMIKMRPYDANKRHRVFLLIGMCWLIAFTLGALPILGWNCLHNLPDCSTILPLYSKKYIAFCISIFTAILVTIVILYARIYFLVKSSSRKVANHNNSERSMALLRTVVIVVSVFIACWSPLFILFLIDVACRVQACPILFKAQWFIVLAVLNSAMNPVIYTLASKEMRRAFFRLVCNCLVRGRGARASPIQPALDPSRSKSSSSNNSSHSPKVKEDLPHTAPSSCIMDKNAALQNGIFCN
# [9] = target: Sphingosine 1-phosphate receptor 1 (Homo sapiens, UniProt P21453); experiment: Agonist activity at human recombinant S1P1 receptor expressed in CHO cells assessed as membrane-bound 35S-GTPgammaS incubated 30 mins prior to substrate addition measured after 1 hr by topcount scintillation counting analysis; assay type: functional, cell-based
# Sequence of Sphingosine 1-phosphate receptor 1 (P21453 whole entry): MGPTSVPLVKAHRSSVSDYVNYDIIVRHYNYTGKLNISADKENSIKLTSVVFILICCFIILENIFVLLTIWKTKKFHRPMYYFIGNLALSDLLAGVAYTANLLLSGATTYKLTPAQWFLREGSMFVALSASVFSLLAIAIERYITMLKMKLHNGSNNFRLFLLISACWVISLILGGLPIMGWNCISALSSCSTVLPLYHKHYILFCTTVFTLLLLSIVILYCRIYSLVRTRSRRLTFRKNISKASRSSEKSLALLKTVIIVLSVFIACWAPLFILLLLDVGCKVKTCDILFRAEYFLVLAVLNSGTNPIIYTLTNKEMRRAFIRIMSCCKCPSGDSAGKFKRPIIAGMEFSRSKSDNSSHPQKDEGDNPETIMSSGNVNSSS
# [10] = Plasma concentration in Wistar rat at 10 mg/kg, po after 24 hrs; assay type: ADME, organism-based; parameters: dose 10 mg/kg, route oral
# [11] = Plasma concentration in Wistar rat at 10 mg/kg, po after 6 hrs; assay type: ADME, organism-based; parameters: dose 10 mg/kg, route oral
# [12] = Plasma concentration in Wistar rat at 10 mg/kg, po after 3 hrs; assay type: ADME, organism-based; parameters: dose 10 mg/kg, route oral
# [13] = Oral bioavailability in Wistar rat at 10 mg/kg; assay type: ADME, organism-based; details: in vivo
# Summary of the method: (§2)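 Male Wistar rats (~250 g), 10 mg/kg by gavage as a DMSO solution added to 7.5% succinylated gelatin in water (5% DMSO final). Sublingual blood under light isoflurane predose and at 0.5, 1, 2, 3, 4, 6, 8, 24 h into EDTA. Plasma LC-MS-MS after methanol precipitation. Noncompartmental parameters. Bioavailability referenced to 1 mg/kg iv.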
# [14] = Tmax in Wistar rat at 10 mg/kg, po; assay type: ADME, organism-based; parameters: dose 10 mg/kg, route oral; details: in vivo; summary of the method: as §2
# [15] = Cmax in Wistar rat at 10 mg/kg, po; assay type: ADME, organism-based; parameters: dose 10 mg/kg, route oral; details: in vivo; summary of the method: as §2
# [16] = AUC (0 to 24 hrs) in Wistar rat at 10 mg/kg, po; assay type: ADME, organism-based; parameters: time < 24 hr, dose 10 mg/kg, route oral; details: plasma
# [17] = Half life in Wistar rat at 1 mg/kg, iv; assay type: ADME, organism-based; parameters: dose 1 mg/kg, route intravenous; details: in vivo
# Summary of the method: (§3)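 Male Wistar rats (~250 g), jugular vein and carotid artery catheters implanted 2 days before dosing under isoflurane with buprenorphine analgesia. 1 mg/kg given as a 5 min jugular infusion in aqueous mixed micellar vehicle (phospholipids, bile acids). Serial EDTA blood sampling up to 24 h. Plasma analysed by LC-MS-MS after methanol precipitation. Noncompartmental analysis.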
# [18] = Volume of distribution at steady state in Wistar rat at 1 mg/kg, iv; assay type: ADME, organism-based; parameters: dose 1 mg/kg, route intravenous; details: in vivo, read-out: Vdss; summary of the method: as §3
# [19] = tested on: Rattus norvegicus; experiment: Clearance in Wistar rat at 1 mg/kg, iv; assay type: ADME, organism-based; parameters: dose 1 mg/kg, route intravenous; details: in vivo; summary of the method: as §3
# [20] = Intrinsic clearance in Wistar rat hepatocytes assessed per 10^6 cells at 1 uM by LC-MS/MS analysis; assay type: ADME, cell-based, Hepatocyte; details: read-out: CLH
# Summary of the method: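 Male rat hepatocytes from two-step collagenase perfusion (viability ≥85%), plated at 5.0 × 10^5 viable cells/mL on collagen and preincubated ~3 h at 37 °C, 5% CO2. Compound at 1 µM final. Duplicate wells sampled at 0–24 h with methanol/0.3% SDS. LC-MS-MS (MRM). CLint from initial first-order disappearance rates.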
# [21] = Intrinsic clearance in Wistar rat liver microsomes at 1 uM by LC-MS/MS analysis; assay type: ADME; details: read-out: CLH
# Summary of the method: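 Pooled male Wistar rat liver microsomes at 0.5 mg/mL protein. Compound at 1 µM, 37 °C, DMSO ≤0.1%. Started with NADPH-regenerating system (NADP, glucose 6-phosphate, MgCl2, G6PDH, pH 7.4 phosphate). Quenched with ice-cold methanol at times up to 15 min, then LC-MS-MS.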
smiles,measurement,setting,value
Cc1cc(-c2noc(-c3sc(C)c4c3C[C@@H]3[C@H]4C3(C)C)n2)cc(C)c1OCC(O)CNC(=O)CO (mixture of isomers),Activity,[1],30%
same,% change in blood lymphocyte count from predose,[2],-73%
same,Activity,[3],-69%
same,Activity,[4],-66%
Cc1cc(-c2noc(-c3scc(CC(C)C)c3C)n2)cc(C)c1OCC(O)CNC(=O)CO (racemic),Activity,[5],-27%
same,Activity,[6],-79%
same,Activity,[7],-67%
same,% change in blood lymphocyte count from predose,[2],-80%
same,Activity,[3],-79%
same,Activity,[4],-72%
same,EC50,[8],0.528 µM
same,EC50,[9],0.0015 µM
CCc1cc(CCC(=O)c2sc(CC)c3c2CCC(C)(C)C3)cc(C)c1OCC(O)CNC(=O)CO (racemic),concentration at 24 h,[10],< 1.5 ng/mL
same,concentration at 6 h,[11],10 ng/mL
same,concentration at 3 h,[12],32 ng/mL
same,Activity,[3],Active
same,Activity,[4],Active
same,bioavailability,[13],8%
same,Tmax,[14],0.5 h
same,Cmax,[15],141 ng/mL
same,AUC(0-t) at 24 h,[16],276 ng·h/mL
same,half-life,[17],1.7 h
same,Vd,[18],2.8 L/kg
same,clearance,[19],46 mL/min/kg
same,hepatocyte CLint at 1 µM,[20],107 µL/min/1e6 cells
same,microsomal CLint at 1 µM,[21],> 1250 µL/min/mg
same,EC50,[8],0.141 µM
same,EC50,[9],0.0006 µM
